From ChEMBL document CHEMBL1143930, “S-Euglobals: biomimetic synthesis, antileishmanial, antimalarial, and antimicrobial activities” (Bioorg Med Chem, 2008) come the findings set out here.

Broadly, the IC50 is the concentration needed to halve the response being measured. The MIC is the lowest concentration that inhibits growth of the organism. Usually IC90 stands for the concentration at which the effect reaches the 90% level.

One data set deals with Leishmania donovani. Kind of data set: Antileishmanial activity against Leishmania donovani promastigotes after 48 hrs by Alamar blue assay. It counts as functional, organism-based. An outline of the steps:
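L. donovani promastigotes were grown in RPMI 1640 with 10% fetal calf serum at 26 C. A 3-day-old culture was diluted to 5 × 10^5 promastigotes/mL, and drug dilutions were made directly in the cell suspension. After 48 h at 26 C, growth was read by Alamar Blue fluorescence (ex 544/em 590 nm). IC50 and IC90 came from percent growth versus concentration curves.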
(In general: Alamar Blue is a resazurin reagent that responds to reducing activity.)

A further data set has as its system Candida albicans. Description: Antifungal activity against Candida albicans. Format: functional, organism-based. An outline of the steps: (§1)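 Modified NCCLS broth microdilution. Samples in DMSO were serially diluted in 0.9% saline and tested in duplicate. Inocula were matched to the 0.5 McFarland standard by absorbance at 630 nm, then diluted in broth. Growth, solvent and media controls were included. Plates were read at 630 nm before and after incubation, and IC50 was taken from percent growth versus concentration.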

In a further data set the test system is Cryptococcus neoformans. Kind of data set: Antifungal activity against Cryptococcus neoformans. Format: functional, organism-based. An outline of the steps: as §1
The test system of another data set is Aspergillus fumigatus. Kind of data set: Antifungal activity against Aspergillus fumigatus. It counts as functional, organism-based. An outline of the steps: as §1
In data set [1] the test system is SK-MEL. Kind of data set: Cytotoxicity against human SKMEL cells by neutral red assay up to 25 ug/mL. Format: functional, cell-based. An outline of the steps: (§2)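 Cells were seeded at 25,000 per well and incubated 24 h. Test samples were added at a range of concentrations, followed by a further 48 h incubation. Viable cells were quantified by Neutral Red uptake, and IC50 was read from dose curves of percent growth versus concentration.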

Data set [2] relates to KB. Kind of data set: Cytotoxicity against human KB cells by neutral red assay up to 25 ug/mL. It counts as functional, cell-based. An outline of the steps: as §2
Data set [3] deals with BT-549. Kind of data set: Cytotoxicity against human BT549 cells by neutral red assay up to 25 ug/mL. It counts as functional, cell-based. An outline of the steps:
as §2

Data set [4] has as its system SK-OV-3. Description: Cytotoxicity against human SK-OV3 cells by neutral red assay up to 25 ug/mL. It counts as functional, cell-based. An outline of the steps:
as §2

For data set [5], the system named is Vero. Description: Cytotoxicity against african green monkey Vero cells by neutral red assay up to 25 ug/mL. It counts as cell-based. Particulars: chlorocebus sabaeus. An outline of the steps:
as §2

A short description of data set [6]: Cytotoxicity against pig LLC-PK11 cells by neutral red assay up to 25 ug/mL. Format: cell-based, Sus scrofa. An outline of the steps: as §2
Another data set deals with Staphylococcus aureus. Description: Antibacterial activity against methicillin-resistant Staphylococcus aureus. It counts as functional, organism-based. An outline of the steps: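 Modified NCCLS broth microdilution. Samples in DMSO serially diluted in 0.9% saline, tested in duplicate. Inoculum set against 0.5 McFarland standard by absorbance at 630 nm, then diluted in broth. Growth, solvent and media controls included. Plates read at 630 nm before and after incubation. IC50 from percent growth vs concentration; MIC = lowest concentration with no detectable growth.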

In data set [7] the test system is BT-549. Kind of data set: Cytotoxicity against human BT549 cells by neutral red assay. Format: functional, cell-based. An outline of the steps:
as §2

Data set [8] concerns KB. Kind of data set: Cytotoxicity against human KB cells by neutral red assay. It counts as functional, cell-based. An outline of the steps:
as §2

For data set [9], the system named is Vero. Description: Cytotoxicity against african green monkey Vero cells by neutral red assay. Format: cell-based. As to conditions: chlorocebus sabaeus. An outline of the steps: as §2
For data set [10], the system named is SK-MEL. Kind of data set: Cytotoxicity against human SKMEL cells by neutral red assay. Format: functional, cell-based. An outline of the steps:
as §2

Data set [11] deals with SK-OV-3. Description: Cytotoxicity against human SK-OV3 cells by neutral red assay. Format: functional, cell-based. An outline of the steps: as §2
A short description of data set [12]: Cytotoxicity against pig LLC-PK11 cells by neutral red assay. Format: cell-based. As to conditions: Sus scrofa. An outline of the steps: as §2

Converted amounts (≈) assume the structure as drawn. The source made the active and inactive calls. The calls are words filed in the database; no cut-off is given here.

`CC1(C)[C@H]2C[C@@H]3Cc4c(O)c(C=O)c(O)c(C=O)c4O[C@]3(CCO)[C@@H]1C2` yielded an IC50 in the data set with Leishmania donovani of 22 µg/mL (≈ 61 µM). The outcome with Candida albicans, in the data set with Cryptococcus neoformans, in the data set on Aspergillus fumigatus, in the data set on SK-MEL [1], in the data set with KB [2] and in the data set on BT-549 [3] was inactive. For the same compound, in the data set on SK-OV-3 [4], the result was inactive. Besides, the Activity entry (in the data set on Vero [5]; in data set [6]) was “Not Active” throughout.
Compound `O=C(O)c1cn(C2CC2)c2cc(N3CCNCC3)c(F)cc2c1=O` [CIPROFLOXACIN] gave an MIC against Staphylococcus aureus of 0.25 µg/mL (≈ 0.754 µM).
In the case of `CC(C)CC(=O)c1c(O)c2c(c(C(=O)CC(C)C)c1O)O[C@]1(C)C[C@@H]3[C@H](C[C@@H]1C2)C3(C)C`, the result in the data set with Leishmania donovani, with Candida albicans, in the data set on Cryptococcus neoformans, with Aspergillus fumigatus, in the data set on SK-MEL [1] and in the data set on KB [2] was inactive. Also, the result with BT-549 [3] and in the data set with SK-OV-3 [4] was inactive. The Activity entry (with Vero [5]; in data set [6]) was “Not Active” each time.
For the compound `CC(C)CC(=O)c1c(O)c2c(c(C(=O)CC(C)C)c1O)O[C@@]1(CCO)[C@@H](C2)C[C@H]2C[C@@H]1C2(C)C`, the result with Leishmania donovani, in the data set on Candida albicans, in the data set with Cryptococcus neoformans, in the data set with Aspergillus fumigatus, in the data set on SK-MEL [1] and with KB [2] was inactive. Moreover, the outcome with SK-OV-3 [4] was inactive. In the data set on BT-549 [7], this compound came in with an IC50 greater than 25 µg/mL. Also, the Activity entry (in the data set with Vero [5]; in data set [6]) was “Not Active” throughout.
In the case of `CC1(C)[C@H]2[C@@H]1CC[C@@H]1Cc3c(O)c(C=O)c(O)c(C=O)c3O[C@@]12C`, the IC50 is 20 µg/mL (≈ 60.5 µM) in the data set with Leishmania donovani, 20 µg/mL (≈ 60.5 µM) with KB [8] and greater than 25 µg/mL with BT-549 [7]. In addition, the IC90 in the data set on Leishmania donovani was 40 µg/mL (≈ 121 µM). Further, the outcome in the data set with Candida albicans, in the data set on Cryptococcus neoformans, in the data set on Aspergillus fumigatus, in the data set with SK-MEL [1] and with SK-OV-3 [4] was inactive. The Activity result (with Vero [5]; in [6]) was “Not Active” throughout.
Consider `CC(C)CC(=O)c1c(O)c2c(c(C(=O)CC(C)C)c1O)O[C@]1(CC2)CC[C@@H]2C[C@H]1C2(C)C`, for which the outcome in the data set with Leishmania donovani, with Candida albicans, with Cryptococcus neoformans, with Aspergillus fumigatus, with SK-MEL [1] and in the data set with KB [2] was inactive. Further, the result in the data set with BT-549 [3] and with SK-OV-3 [4] was inactive. For the same compound, the Activity entry (in the data set on Vero [5]; in data set [6]) was “Not Active” throughout.
As for `N=C(N)c1ccc(OCCCCCOc2ccc(C(=N)N)cc2)cc1` [PENTAMIDINE], in the data set on Leishmania donovani, the concentration for half-maximal inhibition (IC50) turned out to be 1.2 µg/mL (≈ 3.52 µM) and the IC90 came to 6 µg/mL (≈ 17.6 µM).
In turn, `CC(C)CC(=O)c1c(O)c(C=O)c2c(c1O)C[C@H]1C[C@H]3C[C@H](C3(C)C)[C@@]1(C)O2` [EUGLOBAL G2] showed an IC50 in the data set with Leishmania donovani of 3.6 µg/mL (≈ 9.31 µM).
Take `CC(C)CC(=O)c1c(O)c2c(c(C(=O)CC(C)C)c1O)O[C@@]1(CO)[C@@H](C2)C[C@H]2C[C@@H]1C2(C)C`: the values for the IC50 in the data set on Leishmania donovani, in the data set with BT-549 [7] and with Vero [9] were 24 µg/mL (≈ 52.3 µM), 25 µg/mL (≈ 54.5 µM) and greater than 25 µg/mL, respectively. Also, the outcome in the data set on Candida albicans, with Cryptococcus neoformans, with Aspergillus fumigatus, in the data set with SK-MEL [1], in the data set with KB [2] and with SK-OV-3 [4] was inactive. In addition, the Activity result in data set [6] is listed as “Not Active”.
In the data set on Leishmania donovani, `C[C@@H]1[C@H](O)[C@@H](C)/C=C/C=C/C=C/C=C/C=C/C=C/C=C/[C@H](O[C@@H]2O[C@H](C)[C@@H](O)[C@H](N)[C@@H]2O)C[C@@H]2O[C@](O)(C[C@@H](O)C[C@@H](O)[C@H](O)CC[C@@H](O)C[C@@H](O)CC(=O)O[C@H]1C)C[C@H](O)[C@H]2C(=O)O` [AMPHOTERICIN B] returned an IC50 of 0.19 µg/mL (≈ 0.206 µM) and an IC90 of 0.36 µg/mL (≈ 0.39 µM).
On to `CC(C)CC(=O)c1c(O)c(C=O)c2c(c1O)C[C@H]1C[C@H]3C[C@H](C3(C)C)[C@@]1(CO)O2`, for which the figures for the IC50 in the data set on Leishmania donovani, in the data set with BT-549 [7] and in the data set with Staphylococcus aureus were 18 µg/mL (≈ 44.7 µM), 23 µg/mL (≈ 57.1 µM) and 2.5 µg/mL (≈ 6.21 µM), respectively. In the data set on Leishmania donovani, this compound yielded a concentration for an effect of 90% (IC90) of 39 µg/mL (≈ 96.9 µM). Besides, the outcome in the data set on Candida albicans, with Cryptococcus neoformans, with Aspergillus fumigatus, with SK-MEL [1], in the data set with KB [2] and with SK-OV-3 [4] was inactive. For the same compound, the Activity result (in the data set with Vero [5]; in data set [6]) was “Not Active” each time.
`CC(C)CC(=O)c1c(O)c2c(c(C(=O)CC(C)C)c1O)O[C@@]1(CC2)[C@H]2CC[C@H](C2)C1(C)C`: the outcome with Leishmania donovani, with Candida albicans, in the data set with Cryptococcus neoformans, in the data set with Aspergillus fumigatus, in the data set with SK-MEL [1] and with KB [2] was inactive. Besides, the result with BT-549 [3] and with SK-OV-3 [4] was inactive. The Activity result (in the data set on Vero [5]; in data set [6]) was “Not Active” in each case.
As to `CC(C)CC(=O)c1c(O)c(C=O)c(O)c2c1O[C@@]1(CO)[C@@H](C2)C[C@H]2C[C@@H]1C2(C)C`, the IC50 worked out at 30 µg/mL (≈ 74.5 µM) in the data set on Leishmania donovani, 22.5 µg/mL (≈ 55.9 µM) with BT-549 [7] and 10 µg/mL (≈ 24.8 µM) in the data set on Staphylococcus aureus. The result in the data set on Candida albicans, in the data set with Cryptococcus neoformans, in the data set on Aspergillus fumigatus, in the data set on SK-MEL [1], with KB [2] and in the data set on SK-OV-3 [4] was inactive. Further, the Activity entry (with Vero [5]; in data set [6]) was “Not Active” throughout.
As for `CC1(C)[C@H]2C[C@@H]3Cc4c(O)c(C=O)c(O)c(C=O)c4O[C@]3(CO)[C@@H]1C2`, the outcome in the data set with Leishmania donovani, with Candida albicans, with Cryptococcus neoformans, in the data set with Aspergillus fumigatus and in the data set with SK-OV-3 [4] was inactive. Further, the half-maximal inhibitory concentration (IC50) in the data set on SK-MEL [10] and in the data set on BT-549 [7] was 25 µg/mL (≈ 72.2 µM) each time. The Activity result (in the data set with Vero [5]; in [6]) was “Not Active” in each case.
As to `CC(C)CC(=O)c1c(O)c2c(c(C(=O)CC(C)C)c1O)O[C@@]1(C)[C@H](CC[C@H]3[C@@H]1C3(C)C)C2`, the result with Leishmania donovani, in the data set with Candida albicans, with Cryptococcus neoformans, in the data set on Aspergillus fumigatus, in the data set with SK-MEL [1] and in the data set on KB [2] was inactive. Moreover, the outcome in the data set on BT-549 [3] and in the data set on SK-OV-3 [4] was inactive. For the same compound, the Activity result (in the data set with Vero [5]; in data set [6]) was “Not Active” each time.
With `CC(C)CC(=O)c1c(O)c(C=O)c2c(c1O)C[C@H]1CC[C@H]3[C@H](C3(C)C)[C@@]1(C)O2`, the IC50 in the data set with Leishmania donovani was 2.4 µg/mL (≈ 6.21 µM); in the data set with BT-549 [7], greater than 25 µg/mL; in the data set with SK-OV-3 [11] it was greater than 25 µg/mL; in [12], greater than 25 µg/mL. Moreover, the 90% effect level with Leishmania donovani (IC90) was put at 8 µg/mL (≈ 20.7 µM). For the same compound, the outcome in the data set with Candida albicans, in the data set on Cryptococcus neoformans, in the data set with Aspergillus fumigatus, in the data set on SK-MEL [1] and in the data set with KB [2] was inactive. For the same compound, the Activity entry in the data set on Vero [5] is listed as “Not Active”.
As for `CC(C)CC(=O)c1c(O)c2c(c(C(=O)CC(C)C)c1O)O[C@@]1(C)[C@@H](C2)C[C@H]2C[C@@H]1C2(C)C`, the result in the data set on Leishmania donovani, in the data set with Candida albicans, in the data set with Cryptococcus neoformans, with Aspergillus fumigatus, with SK-MEL [1] and in the data set on KB [2] was inactive. Moreover, the result in the data set on BT-549 [3] and in the data set on SK-OV-3 [4] was inactive. Besides, the Activity entry (with Vero [5]; in [6]) was “Not Active” in each case.
